The values that follow come from ChEMBL document CHEMBL3734658, “Ring-truncated deguelin derivatives as potent Hypoxia Inducible Factor-1α (HIF-1α) inhibitors” (Eur J Med Chem, 2015).

Series [1] concerns the target Hypoxia-inducible factor 1-alpha (Homo sapiens) (UniProt Q16665). Nature of the series: Inhibition of HIF-1alpha in human H1299 cells at 100 nM after 72 hrs subsequently incubated for 12 hrs under hypoxic conditions by Western blot assay relative to control. The series is classed as cell-based. The conditions noted are these: values are per cent of control. Summed up: (§1)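 H1299 non-small-cell lung carcinoma cells were left untreated or exposed to compound at 100 nM (or 10 nM for a follow-up subset) for 72 h. They were then held under hypoxia for 12 h, and HIF-1α protein was assessed by western blot.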
A general note: In western blotting, separated proteins are transferred to a membrane and probed.

Series [2] shares this target. Kind of series: Inhibition of HIF-1alpha in human H1299 cells at 10 nM after 72 hrs subsequently incubated for 12 hrs under hypoxic conditions by Western blot assay relative to control. It is filed as cell-based. Particulars: values are per cent of control. The gist of the method: as §1
Series [3] is described as follows: Cytotoxicity against mouse HT22 cells assessed as cell viability at 0.1 to 10 uM. The conditions noted are these: ht-22, 10 µM. The series is classed as cell-based.
The nature of series [4]: Antitumor activity against human H1299 cells assessed as reduction in cell viability at 20 uM by MTT assay. It is filed as functional. The conditions noted are these: NCI-H1299. On the technique in general: Tetrazolium dyes change colour on reduction, which living cells bring about.
Series [5] has as its system NCI-H1299. Nature of the series: Antitumor activity against human H1299 cells assessed as reduction in cell viability by MTT assay. The series is classed as functional, cell-based.
The species named for series [6] is Homo sapiens. Kind of series: Antiangiogenic activity in human RMVEC assessed as inhibition of VEGF-induced cell proliferation under hypoxic condition at 100 nM by [3H]thymidine incorporation assay. It is filed as functional. A general note: Uptake of a labelled nucleoside into DNA is a usual measure of proliferation.
In series [7] the target is Hypoxia-inducible factor 1-alpha (Homo sapiens) (UniProt Q16665). Nature of the series: Inhibition of HIF-1alpha in human H1299 cells after 72 hrs subsequently incubated for 12 hrs under hypoxic conditions by Western blot assay relative to control. It is filed as cell-based. The gist of the method: as §1
For series [8], the species on record is Homo sapiens. Nature of the series: Antiangiogenic activity in human RMVEC assessed as inhibition of VEGF-induced cell migration under hypoxic condition at 100 nM by transwell chamber system. It is filed as functional.

Calls of active or inactive are those of the source. The calls are words filed in the database; no cut-off is given here.

Chain of Hypoxia-inducible factor 1-alpha (Homo sapiens) (Q16665 whole entry, looked up): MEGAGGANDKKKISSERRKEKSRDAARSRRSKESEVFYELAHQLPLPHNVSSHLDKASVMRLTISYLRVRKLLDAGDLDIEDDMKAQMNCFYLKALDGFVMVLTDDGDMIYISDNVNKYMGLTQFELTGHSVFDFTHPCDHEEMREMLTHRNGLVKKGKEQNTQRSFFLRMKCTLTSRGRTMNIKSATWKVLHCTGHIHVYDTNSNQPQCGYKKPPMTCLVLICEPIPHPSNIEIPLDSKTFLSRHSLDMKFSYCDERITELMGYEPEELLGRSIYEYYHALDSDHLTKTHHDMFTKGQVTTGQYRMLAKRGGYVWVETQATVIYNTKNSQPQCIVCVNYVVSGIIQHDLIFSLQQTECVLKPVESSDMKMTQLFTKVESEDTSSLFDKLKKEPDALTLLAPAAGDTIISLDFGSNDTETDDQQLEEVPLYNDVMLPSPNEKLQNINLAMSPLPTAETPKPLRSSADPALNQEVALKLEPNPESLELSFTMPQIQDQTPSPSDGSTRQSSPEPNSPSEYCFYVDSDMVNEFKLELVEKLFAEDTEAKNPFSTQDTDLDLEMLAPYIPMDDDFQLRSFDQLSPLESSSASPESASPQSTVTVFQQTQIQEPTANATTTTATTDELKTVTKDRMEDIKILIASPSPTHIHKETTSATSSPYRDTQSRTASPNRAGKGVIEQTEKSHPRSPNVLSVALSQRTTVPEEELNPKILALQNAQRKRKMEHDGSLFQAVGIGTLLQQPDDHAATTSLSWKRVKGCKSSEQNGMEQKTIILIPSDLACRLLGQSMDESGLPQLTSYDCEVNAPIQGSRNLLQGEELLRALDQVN

Turning to `COc1ccc(CC(OC(C)=O)c2ccc3c(c2OC)C=CC(C)(C)O3)nc1OC` (stereo not given), in series [1], the response, % of control amounted to 114%.
For `COc1ccc([C@H](C)C(=O)c2ccc3c(c2OC)C=CC(C)(C)O3)nc1OC`, the response, % of control in series [2] was 88.4%; in series [1], 44.2%.
In turn, `CCC(c1ccc(OC)c(OC)c1F)C(OC(=O)C1CC1)c1ccc2c(c1OC)C=CC(C)(C)O2` (stereo not given) came in with a response, % of control in series [1] of 87.9%.
Same read-out and setting: then `CCC(=O)OC(Cc1ccc(OC)c(OC)c1F)c1ccc2c(c1OC)C=CC(C)(C)O2` (stereo not given), with 77.3%; and `COc1ccc(C(C)(C)C(=O)c2ccc3c(c2OC)C=CC(C)(C)O3)nc1OC`, with 99.9%.
On the same count and under the same terms, next, `COc1ccc(C(C)(C)C(O)c2ccc3c(c2OC)C=CC(C)(C)O3)c(F)c1OC` (stereo not given): 68%; `COc1ccc(CC(=O)c2ccc3c(c2OC)C=CC(C)(C)O3)cc1OC`: 85.3%.
Same read-out and setting: next, `COc1ccc([C@H](C)[C@H](OC(C)=O)c2ccc3c(c2OC)C=CC(C)(C)O3)c(F)c1OC` (relative stereo): 79.4%; `COc1ccc(/C=C/c2ccc3c(c2OC)C=CC(C)(C)O3)c(F)c1OC`: 134%; `COc1ccc(C(C)C(O)c2ccc3c(c2OC)C=CC(C)(C)O3)c(F)c1OC` (stereo not given): 75%.
Turning to `COc1ccc(CC(OC(C)=O)c2ccc3c(c2OC)C=CC(C)(C)O3)c(F)c1OC` (stereo not given), in series [1], the response, % of control is 69.3%.
On to `COc1ccc(C/C(=N\O)c2ccc3c(c2OC)C=CC(C)(C)O3)nc1OC`, for which the response, % of control in series [1] is 78.5%.
For `COc1ccc(C(C)(C)C(OC(N)=O)c2ccc3c(c2OC)C=CC(C)(C)O3)nc1OC` (stereo not given), in series [1], the response, % of control turned out to be 108%.
On the same count and under the same terms, next, `COc1ccc(C(C)(C)C(OC(C)=O)c2ccc3c(c2OC)C=CC(C)(C)O3)c(F)c1OC` (stereo not given): 83.4%.
With `COc1ccc(C(C)C(OC(N)=O)c2ccc3c(c2OC)C=CC(C)(C)O3)c(F)c1OC` (stereo not given), the response, % of control in series [2] is 80.9%; in series [1] it was 48.8%.
In turn, `COc1ccc(C(C)(C)C(O)c2ccc3c(c2OC)C=CC(C)(C)O3)nc1OC` (stereo not given) gave a response, % of control in series [1] of 69.2%.
Still for that read-out and setting: next, `COc1ccc(CC(O)c2ccc3c(c2OC)C=CC(C)(C)O3)nc1OC` (stereo not given): 75.2%.
As for `COc1cc2c(cc1OC)[C@@H]1C(=O)c3ccc4c(c3O[C@@H]1CO2)C=CC(C)(C)O4` [DEGUELIN], the response, % of control in series [2] was 94%; in series [1] it was 64%. Further, the Activity result in series [3] is on record as “Toxic”.
In the case of `COc1ccc(C(C)(C)C(OC(=O)C2CC2)c2ccc3c(c2OC)C=CC(C)(C)O3)c(F)c1OC` (stereo not given), the response, % of control in series [1] was 111%.
For the molecule `COc1ccc(C(C)(C)C(=O)c2ccc3c(c2OC)C=CC(C)(C)O3)c(F)c1OC`, the response, % of control in series [1] amounted to 74.9%.
On the same count and under the same terms, next, `CCC(=O)OC(c1ccc2c(c1OC)C=CC(C)(C)O2)C(C)(C)c1ccc(OC)c(OC)c1F` (stereo not given): 88.2%; `COc1ccc([C@H](O)[C@@H](O)c2ccc3c(c2OC)C=CC(C)(C)O3)nc1OC` (relative stereo): 68.9%; `COc1ccc(/C=C/c2ccc3c(c2OC)C=CC(C)(C)O3)nc1OC`: 133%.
`COc1ccc(C(C)C(OC(C)=O)c2ccc3c(c2OC)C=CC(C)(C)O3)nc1OC` (stereo not given) returned a response, % of control in series [1] of 96.7%.
On the same count and under the same terms, then `COc1ccc([C@H](O)[C@@H](O)c2ccc3c(c2OC)C=CC(C)(C)O3)c(F)c1OC` (relative stereo), with 68.1%.
As for `CO/N=C(/Cc1ccc(OC)c(OC)n1)c1ccc2c(c1OC)C=CC(C)(C)O2`, the results for the response, % of control in series [2] and in series [1] were 74% and 64.8%, respectively.
Consider `COc1ccc(CC(=O)c2ccc3c(c2OC)C=CC(C)(C)O3)nc1OC`, for which, in series [1], the response, % of control turned out to be 77.6%.
Usually inhibition stands for the relative decrease from the control value, in per cent. As for `COc1ccc(C(C)C(OC(=O)C2CC2)c2ccc3c(c2OC)C=CC(C)(C)O3)c(F)c1OC` (stereo not given), the inhibition at 20 µM in series [4] is 50%. Also, the response, % of control in series [2] was found to be 81.6%; in series [1] it was 35%. Also, the Activity entry in series [5] is “Dose-dependent effect”.
The molecule `CNC(=O)OC(c1ccc2c(c1OC)C=CC(C)(C)O2)C(C)c1ccc(OC)c(OC)c1F` (stereo not given) registered a response, % of control in series [1] of 76.5%.
On the same count and under the same terms, next, `COc1ccc(C/C(=N/O)c2ccc3c(c2OC)C=CC(C)(C)O3)nc1OC`: 79.2%.
Consider `COc1ccc(C(C)(C)C(OC(C)=O)c2ccc3c(c2OC)C=CC(C)(C)O3)nc1OC` (stereo not given), for which, in series [1], the response, % of control came to 113%.
As to `COc1ccc([C@H](C)[C@@H](OC(C)=O)c2ccc3c(c2OC)C=CC(C)(C)O3)c(F)c1OC` (relative stereo), the inhibition at 20 µM in series [4] is 50%. For the same molecule, the response, % of control in series [2] was found to be 63.2%; in series [1] it was 52.2%. In addition, the outcome in series [6] and in series [8] was Active. The Activity entry in series [5] was “Dose-dependent effect”; in series [3] it was “Non-toxic”. For the same molecule, in series [7], the inhibition entry was “Dose-dependent effect”.
As to `COc1ccc(C(C)C(=O)c2ccc3c(c2OC)C=CC(C)(C)O3)nc1OC` (stereo not given), in series [1], the response, % of control is 89.3%.
Still for that read-out and setting: then `COc1ccc(C(C)C(O)c2ccc3c(c2OC)C=CC(C)(C)O3)nc1OC` (stereo not given), with 71.2%; and `COc1ccc(C(C)C(OC(=O)C2CCC2)c2ccc3c(c2OC)C=CC(C)(C)O3)c(F)c1OC` (stereo not given), with 69.5%; and `COc1ccc(CC(O)c2ccc3c(c2OC)C=CC(C)(C)O3)c(F)c1OC` (stereo not given), with 74.3%.
As to `COc1ccc(C(C)C(=O)c2ccc3c(c2OC)C=CC(C)(C)O3)c(F)c1OC` (stereo not given), the response, % of control in series [1] stood at 78.6%.
Regarding `COc1ccc(CC(OC(N)=O)c2ccc3c(c2OC)C=CC(C)(C)O3)nc1OC` (stereo not given), in series [1], the response, % of control came out at 75%.
`COc1ccc([C@H](C)C(=O)c2ccc3c(c2OC)C=CC(C)(C)O3)cc1OC`: the response, % of control in series [1] was 82.1%.
As for `COc1ccc(C(C)C(OC(=O)N(C)C)c2ccc3c(c2OC)C=CC(C)(C)O3)c(F)c1OC` (stereo not given), the results for the response, % of control in series [2] and in series [1] were 93.6% and 64.1%, respectively.
As for `CCC(=O)OC(c1ccc2c(c1OC)C=CC(C)(C)O2)C(C)c1ccc(OC)c(OC)c1F` (stereo not given), the response, % of control in series [1] stood at 63.7%.
Still for that read-out and setting: then `COc1ccc(CC(=O)c2ccc3c(c2OC)C=CC(C)(C)O3)c(F)c1OC`, with 67.8%.
On the same count and under the same terms, next, `COc1ccc(CC(OC(N)=O)c2ccc3c(c2OC)C=CC(C)(C)O3)c(F)c1OC` (stereo not given): 88.9%; `COc1ccc(CC(OC(=O)C2CC2)c2ccc3c(c2OC)C=CC(C)(C)O3)c(F)c1OC` (stereo not given): 70.3%.
